Values after ≈ are worked out from the molar mass of the structure shown. Active and inactive are the calls of the source. The calls are words filed in the database; no cut-off is given here.
Tests used:
[1] = system: Plasmodium berghei; assay: Antimalarial activity as reduced parasitaemia at day 10 in Plasmodium berghei NK65 infected mice (Mus musculus) at 30 mg/kg peroral dose […] post infection; type: functional; design: scale not given: the % may be the effect or the level left; details: route oral
How it was run: (§1)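 Peters 4-day suppressive test. Male Swiss Webster mice (18-20 g), 5 per group, infected ip with 2 X10^7 P. berghei NK-65 parasitized red cells. Compounds in 0.1N HCl given orally about 2 h post-infection, once daily on days 0-2; vehicle and β-arteether control groups. Parasitemia followed on Giemsa-stained tail blood smears up to day 28.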

[2] = system: Plasmodium berghei; assay: Antimalarial activity as reduced parasitaemia day 7 in Plasmodium berghei NK65 infected mice (Mus musculus) at 10 mg/kg peroral dose […] […]; type: functional; design: scale not given: the % may be the effect or the level left; details: route oral; how it was run: as §1
[3] = system: Mycobacterium intracellulare; assay: Antimicrobial activity against Mycobacterium intracellular ATCC 23068; type: functional, organism-based
How it was run: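 M. intracellulare ATCC 23068 tested by a modified Franzblau method. […] Fluorescence read at 544ex/590em before and after incubation.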

[4] = system: Plasmodium berghei; assay: Antimalarial activity as reduced parasitaemia at day 7 in Plasmodium berghei NK65 infected mice (Mus musculus) at 30 mg/kg peroral dose […] post infection; type: functional; design: scale not given: the % may be the effect or the level left; details: route oral; how it was run: as §1
[5] = system: Plasmodium berghei; assay: Antimalarial activity as reduced parasitaemia at day 14 in Plasmodium berghei NK65 infected mice (Mus musculus) at 30 mg/kg peroral dose once daily for 3 days post infection; design: scale not given: the % may be the effect or the level left; details: route oral
[6] = system: Staphylococcus aureus; assay: Antimicrobial activity against methicillin-resistant Staphylococcus aureus ATCC 43300; type: functional, organism-based
[7] = system: Leishmania donovani; assay: Antileishmanial activity against Leishmania donovani promastigotes after 72 hrs by almar blue assay; type: functional, organism-based
[8] = system: Candida albicans; assay: Antimicrobial activity against Candida albicans ATCC 90028; type: functional, organism-based
[9] = system: Plasmodium berghei; assay: Antimalarial activity as reduced parasitaemia on day 10 in Plasmodium berghei NK65 infected mice (Mus musculus) at 10 mg/kg peroral dose […] post infection; type: functional; design: scale not given: the % may be the effect or the level left; details: route oral; how it was run: as §1
[10] = Cytotoxicity against african green monkey Vero cells after 48 hrs by neutral red assay; type: cell-based; details: chlorocebus sabaeus
How it was run: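 Vero monkey kidney cells seeded at 25,000 cells/well and grown 24 h, then given samples at several concentrations for 48 h. Viable cells were counted by neutral red. IC50 was taken from dose-response curves, with doxorubicin as positive control.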

[11] = system: Plasmodium berghei; assay: Antimalarial activity as reduced parasitaemia at day 14 in Plasmodium berghei NK65 infected mice (Mus musculus) at 10 mg/kg peroral dose […]; type: functional; design: scale not given: the % may be the effect or the level left; details: route oral; how it was run: as §1
[12] = system: Plasmodium falciparum; assay: Antimalarial activity against chloroquine-sensitive Plasmodium falciparum D6 as LDH activity; type: functional, organism-based
How it was run: (§2)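 Red cells infected with P. falciparum D6 or W2 (2% parasitemia, 2% hematocrit, RPMI 1640 with 10% human serum and 60 µg/mL amikacin) added to serially diluted samples. Gassed with 90% N2/5% O2/5% CO2 and held 37 °C for 72 h. Parasite LDH read with Malstat plus NBT/PES at 650 nm. IC50 from dose-response curves; artemisinin and chloroquine controls.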

[13] = system: Cryptococcus neoformans; assay: Antimicrobial activity against Cryptococcus neoformans ATCC 90113; type: functional, organism-based
[14] = system: Plasmodium falciparum; assay: Antimalarial activity against chloroquine-resistant Plasmodium falciparum W2 by LDH activity; type: functional, organism-based; how it was run: as §2
[15] = system: Vero; assay: Cytotoxicity against african green monkey Vero cells at 4.76 ug/ml after 48 hrs by neutral red assay; type: functional, cell-based; details: Chlorocebus sabaeus
[16] = target: Glycogen synthase kinase-3 alpha (Homo sapiens, UniProt P49840); assay: Inhibition of GSK3alpha
Chain of Glycogen synthase kinase-3 alpha (P49840 whole entry): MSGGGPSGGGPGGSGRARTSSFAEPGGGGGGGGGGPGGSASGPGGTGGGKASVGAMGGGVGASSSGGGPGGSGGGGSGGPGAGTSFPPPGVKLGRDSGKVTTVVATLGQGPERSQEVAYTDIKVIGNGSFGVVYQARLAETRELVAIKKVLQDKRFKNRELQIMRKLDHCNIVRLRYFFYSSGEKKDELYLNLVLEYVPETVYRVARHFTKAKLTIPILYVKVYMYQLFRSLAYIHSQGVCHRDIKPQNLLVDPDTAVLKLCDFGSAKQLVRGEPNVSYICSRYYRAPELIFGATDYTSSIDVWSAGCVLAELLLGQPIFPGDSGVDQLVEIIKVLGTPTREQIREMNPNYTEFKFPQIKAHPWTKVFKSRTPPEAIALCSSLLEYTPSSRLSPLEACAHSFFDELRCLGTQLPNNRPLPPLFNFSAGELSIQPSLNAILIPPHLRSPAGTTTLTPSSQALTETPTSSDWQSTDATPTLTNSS

[17] = target: Glycogen synthase kinase-3 beta (Homo sapiens, UniProt P49841); assay: Inhibition of GSK3-beta
Chain of Glycogen synthase kinase-3 beta (P49841 whole entry): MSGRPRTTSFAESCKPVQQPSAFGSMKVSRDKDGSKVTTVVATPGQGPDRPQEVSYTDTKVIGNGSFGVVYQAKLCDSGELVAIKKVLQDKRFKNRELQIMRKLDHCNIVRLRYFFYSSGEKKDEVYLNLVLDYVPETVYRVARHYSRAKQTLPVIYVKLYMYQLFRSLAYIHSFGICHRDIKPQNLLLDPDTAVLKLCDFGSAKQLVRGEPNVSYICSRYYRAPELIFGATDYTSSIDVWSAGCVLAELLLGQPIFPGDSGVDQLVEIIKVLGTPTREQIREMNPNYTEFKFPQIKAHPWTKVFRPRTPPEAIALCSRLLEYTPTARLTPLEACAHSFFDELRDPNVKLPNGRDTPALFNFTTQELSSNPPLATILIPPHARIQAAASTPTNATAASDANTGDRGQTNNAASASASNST

SMILES	Activity [2] [%]	IC50 [3] [µg/mL]	MIC [3] [µg/mL]	IC50 [6] [µg/mL]	IC90 [7] [µg/mL]	IC50 [8] [µg/mL]	MIC [8] [µg/mL]	Activity [9] [%]	Activity [11] [%]	IC50 [12] [µg/mL]	IC50 [13] [µg/mL]	MIC [13] [µg/mL]	IC50 [14] [µg/mL]	MIC [6] [µg/mL]	IC50 [7] [µg/mL]	MBC [3] [µg/mL]	MFC [6] [µg/mL]	CC50 at 48 h ([10]; read-out: TC50) [µg/mL]	also measured
Oc1cccc2c1[nH]c1c(C3=C[C@@]4(O)CC/C=C\CCCCN5CC[C@@H]3[C@]3(C[C@@H]6/C=C\CCCCN6[C@H]34)C5)nccc12	57	0.25 (≈ 0.443 µM)	0.31 (≈ 0.549 µM)	6.5 (≈ 11.5 µM)	11 (≈ 19.5 µM)	10 (≈ 17.7 µM)	5 (≈ 8.85 µM)	35	32	–	–	–	–	–	–	–	–	–	Activity [1]: 83%; Activity [4]: 100%; Activity [5]: 67%; CC50 at 48 h [10]: 1.1 µg/mL (≈ 1.95 µM)
CC(=O)Oc1cccc2c1[nH]c1c(C3=C[C@@]4(OC(C)=O)CC/C=C\CCCCN5CC[C@@H]3[C@]3(C[C@@H]6/C=C\CCCCN6[C@H]34)C5)nccc12 [8,12-DIACETOXYMANZAMINE A]	–	4.5 (≈ 6.94 µM)	–	2 (≈ 3.08 µM)	35 (≈ 53.9 µM)	> 20	–	–	–	1.3 (≈ 2 µM)	> 20	10 (≈ 15.4 µM)	1.2 (≈ 1.85 µM)	5 (≈ 7.71 µM)	16 (≈ 24.7 µM)	–	–	–	Activity [15]: inactive
CC(=O)Oc1cccc2c1[nH]c1c(C3=C[C@@]4(O)CC/C=C\CCCCN5CC[C@@H]3[C@]3(C[C@@H]6/C=C\CCCCN6[C@H]34)C5)nccc12 [8-ACETOXYMANZAMINE A]	61	0.1 (≈ 0.165 µM)	0.16 (≈ 0.264 µM)	0.5 (≈ 0.824 µM)	7 (≈ 11.5 µM)	1.5 (≈ 2.47 µM)	2.5 (≈ 4.12 µM)	51	8	0.0096 (≈ 0.0158 µM)	1.5 (≈ 2.47 µM)	2.5 (≈ 4.12 µM)	0.03 (≈ 0.0494 µM)	–	3.4 (≈ 5.6 µM)	> 20	20 (≈ 33 µM)	370 (≈ 610 µM)	Activity [1]: 84%; MFC [13]: 5 µg/mL (≈ 8.24 µM); Activity [4]: 93%; Activity [5]: 48%; MFC [8]: 5 µg/mL (≈ 8.24 µM)
COc1cccc2c1[nH]c1c(C3=C[C@@]4(O)CC/C=C\CCCCN5CC[C@@H]3[C@]3(C[C@@H]6/C=C\CCCCN6[C@H]34)C5)nccc12 [8-METHOXYMANZAMINE A]	–	0.15 (≈ 0.259 µM)	0.63 (≈ 1.09 µM)	0.55 (≈ 0.95 µM)	24 (≈ 41.5 µM)	3 (≈ 5.18 µM)	10 (≈ 17.3 µM)	–	–	0.037 (≈ 0.0639 µM)	2 (≈ 3.46 µM)	–	0.047 (≈ 0.0812 µM)	> 20	5 (≈ 8.64 µM)	20 (≈ 34.6 µM)	> 20	980 (≈ 1690 µM)	MFC [8]: > 20 µg/mL
C[C@@H]1[C@H](O)[C@@H](C)/C=C/C=C/C=C/C=C/C=C/C=C/C=C/[C@H](O[C@@H]2O[C@H](C)[C@@H](O)[C@H](N)[C@@H]2O)C[C@@H]2O[C@](O)(C[C@@H](O)C[C@@H](O)[C@H](O)CC[C@@H](O)C[C@@H](O)CC(=O)O[C@H]1C)C[C@H](O)[C@H]2C(=O)O [AMPHOTERICIN B]	–	–	–	–	0.36 (≈ 0.39 µM)	0.1 (≈ 0.108 µM)	0.63 (≈ 0.682 µM)	–	–	–	1 (≈ 1.08 µM)	2.5 (≈ 2.71 µM)	–	–	0.4 (≈ 0.433 µM)	–	–	–	MFC [13]: 2.5 µg/mL (≈ 2.71 µM)
C[C@@H]1CC[C@H]2[C@@H](C)C(=O)O[C@@H]3O[C@@]4(C)CC[C@@H]1[C@]32OO4 [ARTEMISININ]	–	–	–	–	–	–	–	–	–	0.0043 (≈ 0.0152 µM)	–	–	0.0044 (≈ 0.0156 µM)	–	–	–	–	–	–
O=C(O)c1cn(C2CC2)c2cc(N3CCNCC3)c(F)cc2c1=O [CIPROFLOXACIN]	–	–	0.5 (≈ 1.51 µM)	–	–	–	–	–	–	–	–	–	–	0.25 (≈ 0.754 µM)	–	> 20	1 (≈ 3.02 µM)	–	–
O[C@]12C=C(c3nccc4c3[nH]c3ccccc34)[C@@H]3CCN(CCCC/C=C\CC1)C[C@@]31C[C@@H]3/C=C\CCCCN3[C@H]12 [MANZAMINE A]	100	–	0.63 (≈ 1.15 µM)	–	1.8 (≈ 3.28 µM)	–	–	100	90	–	–	10 (≈ 18.2 µM)	0.005 (≈ 0.00911 µM)	–	–	–	–	680 (≈ 1240 µM)	IC50 [16]: 25 µM; IC50 [17]: 10 µM
N=C(N)c1ccc(OCCCCCOc2ccc(C(=N)N)cc2)cc1 [PENTAMIDINE]	–	–	–	–	1.8 (≈ 5.29 µM)	–	–	–	–	–	–	–	–	–	0.9 (≈ 2.64 µM)	–	–	–	–

— ChEMBL document CHEMBL1155128, “Kinetic studies and bioactivity of potential manzamine prodrugs” (J Nat Prod, 2008)
